Dynein cargo inh – inhibitors of GR-EGFP nuclear translocation, primary screen, dynein cargo transport inhibitor project, imaging, high-content, 3617.4 mouse cells; test concentration mostly 20 µM; stimulated with dexamethasone, 1 µM; hits give low values; 220,000 tested, 0.47% active; z-score, hits read low;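 active = plate z-score of nuclear minus cytoplasmic receptor signal below a set negative limit, without overly bright fluorescence or cell loss, cut at about -3.5 in these data, passing the limit was not always enough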;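 note: z-score of nuclear minus cytoplasmic ring GR-EGFP intensity difference per well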
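Buffer or medium: tet-free medium with charcoal-stripped serum / Also added: dexamethasone agonist, 1.0 µM final, for 30 min / Timing: induction 48 h, compound 1 h, agonist 30 min / Measured by: high-content fluorescence imaging after fixation / Read-out: nuclear-to-cytoplasmic GR-EGFP distribution per well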
MT stabilize HCS – microtubule stabilizers in HeLa cells, primary screen, imaging, high-content imaging; % tubulin-high responders, % at 10 µM; HeLa tubulin immunostaining HCS, 24 h; share of cells brighter than vehicle mean+2SD; 200,000 tested, 0.83% active; AID 2205, 2009;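 active = plate Z-score above 3 for both tubulin-high and condensed-nucleus cell shares, with cell loss under 80%, at 10 µM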;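 note: anti alpha tubulin signal scored within the nucleus-defined area of each cell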
Lmaj promast – Leishmania major promastigote growth inhibition, primary screen | Leishmania major promastigotes, resazurin fluorescence viability | inhibition, % at 10 µM | 200,000 tested, 9% active | AID 1063, 2008; in the data active = inhibition above about 50%;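 note: promastigotes grown with compound for 44 hours at 28 °C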
b-catenin transl – modulators of beta-catenin nuclear translocation, primary screen, imaging, HeLa cells, immunofluorescence, high-content; nuclear translocation activity, % at 5 µM; 190,000 tested, 0.3% active;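 active = nuclear translocation activity above 50% at 5 µM, with a well cell count of 50 or more; inconclusive = wells under 50 cells across six images, flagged as toxic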;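 note: per-cell ratio of nuclear to cytoplasmic median beta-catenin stain intensity; plate controls were DMSO negative control for no effect and GSK-3 inhibitor IX positive control for full effect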
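Technique: fluorescence imaging of beta-catenin antibody stain plus DAPI / Material: human HeLa cell line / Incubation: compound treatment 24 h, 37°C, 5% CO2 / Read-out basis: % activation of per-cell nuclear versus cytoplasmic median beta-catenin signal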
HSV replic up – enhancers of HSV replication in host cells, fold increase, host cell viability | HSV replication augmentation in cells | maximum fold increase | 220,000 tested, 0.005% active; in the data active = maximum fold increase above about 1.5; inconclusive = no clear call, values can overlap the other calls; tested in PC3 cells
L major 1uM – Leishmania major promastigote growth inhibition, confirmation, 1 µM repeat of primary hits; shares compounds with Lmaj promast; L. major promastigote growth, resazurin fluorescence, 48 h; inhibition, % at 1 µM; 1,100 tested, 13% active;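 active = inhibition above about 50% in both repeat tests, limit read from the data; inconclusive = one repeat under the set limit, the other over it; inactive = both repeats under the set limit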
Dynein inh conf – dynein cargo transport inhibitors, GR-EGFP translocation, confirmation, imaging, high-content imaging, GR-EGFP cells | shares compounds with Dynein cargo inh | 3617.4 GR-EGFP nuclear translocation imaging, dexamethasone-induced | calls only at 20 µM | 1,000 tested, 69% active | AID 463116, 2010;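 active = inhibition of receptor movement into the nucleus at or above a set limit in both runs, with normal cell brightness and cell count; inconclusive = limit reached in only one run, brightness and count normal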;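 note: dexamethasone at 1 µM final in well for 30 min; nuclear minus cytoplasmic GR-EGFP mean intensity difference in channel 2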
* hit, by the source's call; i = inactive; ? = inconclusive; · = no result shown; + = active, no number. Shown are actives, neighbours in structure and some others; about 8.9% of the full set was active somewhere.

SMILES	Dynein cargo inh	MT stabilize HCS	Lmaj promast	b-catenin transl	HSV replic up	Dynein inh conf	others
CSc1nnc(C)c(/C=C/Nc2ccc(C)cc2)n1	-8.3	2	-3	3	i	+
CCCCc1cc(O)c(CCCC)c(O)c1	-3.9*	4	99*	-2	i	+	L major 1uM=32
COc1ccc(NC(=O)/C(Cl)=C(/Cl)S(=O)Cc2ccccc2)cn1 (stereo unspecified)	-5.4*	2	100*	-2	i	+
Cc1ccccc1NC(=O)C(Cl)=C(Cl)Cl	-3.8*	7	25	1	i	+
COc1ccc(-c2c[n+](CC(=O)c3ccccc3)c3n2CCCCC3)cc1	-0.58	·	·	0	i	·
CCN1CC=C2C(C#N)=C(N)C(C#N)(C#N)C(CCc3ccccc3)C2C1 (stereo unspecified)	-7.5	6	14	-7	?	i
Cc1cc([N+](=O)[O-])ccc1NC(=O)c1ccco1	0.0017	6	-4	-1	i	·
Cc1ccc(-n2nnnc2C(Cl)c2nnnn2-c2ccc(C)cc2)cc1	-4.2*	6	99*	-3	i	+	L major 1uM=32
CC1CCc2nc(NC(=O)CN3CCN(c4ccccc4)CC3)sc2C1 (stereo unspecified)	-0.2	2	-4	-6	i	·
CCCN1C(=O)C(O)(c2c(C)[nH]c3ccccc23)c2ccccc21 (stereo unspecified)	0.024	·	·	0	i	·
CC(C)(C)C(=O)Cn1ncc(Cl)c(Cl)c1=O	-6.1*	3	34	5	i	+
O=C(Nc1ccc(F)cc1F)NC1CC(=O)N(Cc2ccccc2)C1 (stereo unspecified)	1.1	3	-6	0	i	·
Cc1cc(C)c2c(=O)n(CC(=O)N3CCC(N4CCCCC4)CC3)sc2n1	-4.2*	5	4	-6	i	i
S=c1sc2c(Cl)ncnc2n1-c1ccccc1	-4*	2	87*	·	i	+	L major 1uM=30
O=C1COc2ccc(C(=O)CCl)cc2N1	-4*	·	·	1	i	+
COc1ccc(CS(=O)(=O)/C(Cl)=C(/Cl)C(=O)Nc2ccc(OC)nc2)cc1	-4.6	1	32	·	i	+
O=C(CNS(=O)(=O)c1ccccc1F)Nc1ccc(N2CCOCC2)cc1	0.81	2	0	-6	i	·
O=C(NCc1ccccn1)c1coc(=O)c(Br)c1	-4.1*	4	5	0	i	i
CCOC(=O)c1c(NC(=O)CN2CCCCC2)sc2c1CCC(C=O)=C2Cl	-0.38	4	49	1	i	·
CC1CCCN(c2ccc(C(=O)Nc3nnc(C4CC4)s3)cc2[N+](=O)[O-])C1 (stereo unspecified)	-0.6	5	1	0	i	·
COc1cc(C(Nc2ccccn2)c2ccc3ccc(C)nc3c2O)cc(OC)c1O (stereo unspecified)	-3.6*	3	94*	7	i	+
O=C1ON=C(c2ccccc2)/C1=C/c1ccc(-c2ccccc2[N+](=O)[O-])o1	-5.9*	4	100*	-1	i	+
O=C(/C(=C/c1ccc(Cl)cc1)c1nc2ccccc2[nH]1)c1cccs1	-4.5*	28*	100*	7	i	+
Cc1ccc2c(N)c(C)ccc2c1	1.4	6	-6	-7	i	·
CC1=CC(C)(C)Nc2ccc(OC(=O)c3cccnc3)cc21	-3.6*	14	101*	0	i	i
SMILES	Dynein cargo inh	MT stabilize HCS	Lmaj promast	b-catenin transl	HSV replic up	Dynein inh conf	others
COc1ccc(C2=NCN(c3ccc(C)cc3)C(=S)N2)cc1	1.2	2	-6	·	i	·
CCN1/C(=C/C=C/c2oc3ccc4ccccc4c3[n+]2CC)Oc2ccc3ccccc3c21	-7.1*	80*	100*	·	·	+	L major 1uM=101*
CC(=O)Oc1ccc(N(C(C)=O)S(=O)(=O)c2cc([N+](=O)[O-])ccc2C)cc1	0.75	2	41	-1	i	·
Cc1c(NC(=O)CSc2nnc(C(C)Oc3ccc(Cl)cc3)n2-c2ccccc2)c(=O)n(-c2ccccc2)n1C (stereo unspecified)	0.034	2	-8	·	i	·
O=S(=O)(NCCCc1ccccc1)c1ccc(Cl)cc1	0.58	3	-6	0	i	·
CSCCC(NC(=O)c1cc(C(C)(C)C)oc1C)C(=O)O (stereo unspecified)	-0.89	5	-3	-1	i	·
COC(=O)c1sc2ccccc2c1-n1cccc1C(=O)C(=O)Nc1ccc(F)cc1	0.013	3	3	0	i	·
COC(CNC(=O)c1ccc2c3c(onc13)-c1ccccc1C2=O)OC	-4.9*	·	·	4	i	+
COCCNC(=S)N1CCC(NC(=O)Nc2ccc(C)cc2)CC1	-0.022	3	-8	-1	i	·
Cc1cccc(N(CC(=O)NC(C)(C)C)C(=O)CS(=O)CC(=O)Nc2ccc(F)cc2)c1 (stereo unspecified)	-1.5	1	-4	1	i	·
CC(C)(CSc1ncccn1)NS(=O)(=O)c1ccccc1	-0.69	1	-1	2	i	·
CC(=O)c1cccc(NC(=O)Nc2cnn(Cc3ccc(F)cc3)c2)c1	-0.18	4	11	-3	i	·
COc1ccc(NS(=O)(=O)c2ccc(O)c(C(=O)OCC(=O)Nc3ccc4c(c3)OCCO4)c2)cc1	-0.97	3	-8	-1	i	·
Cc1cc(C(=O)O)sc1C	0.14	2	-8	-4	i	·
Cc1ccc(C(=O)Nc2ccc3c(c2)CCC3)cc1S(=O)(=O)N1CCOCC1	0.59	6	24	-1	i	·
O=S(=O)(CCN(CCS(=O)(=O)C(F)(F)F)CC1CCCO1)C(F)(F)F (stereo unspecified)	-4.1*	2	100*	1	i	?	L major 1uM=8
CCn1cc(C(=O)NCCCN2CCCC2)c(=O)c2cc(S(=O)(=O)N3CCc4ccccc4C3)ccc21	0.19	3	46	-2	·	·
O=S(=O)(CCSc1ccccn1)c1nc2ccccc2s1	-4*	5	31	·	i	+
O=c1[nH]n(CC2COC3(CCCCC3)O2)c(=O)c2ccccc12 (stereo unspecified)	-0.4	4	-4	-3	i	·
O=C(CS(=O)c1ccc(C(F)(F)F)cc1[N+](=O)[O-])Oc1ccccc1 (stereo unspecified)	-3.9*	3	-5	·	i	+
COc1cccc(-c2nc3n(n2)C(c2ccc4c(c2)OCO4)C(C(N)=O)=C(C)N3)c1 (stereo unspecified)	-0.27	3	0	·	i	·
CN(C)CC(=O)c1c[nH]c2ccccc12	-0.43	2	-5	0	i	·
Cc1ccc(C(=O)NC(C#N)=C(Cl)Cl)cc1	-4.3*	6	15	0	i	+
Cc1cccc(N(Cc2ccccc2)C(=O)CCl)c1	-5.7*	4	81*	0	i	+

High-throughput results (PubChem)
